Data on 6 compounds can be found in ChEMBL document CHEMBL3994637, “Broad spectrum anti-infective properties of benzisothiazolones and the parallels in their anti-bacterial and anti-fungal effects” (Bioorg Med Chem Lett, 2017).

Holding throughout (format): functional
In test [1] the test system is Staphylococcus aureus. Put plainly: Antibacterial activity against Staphylococcus aureus ATCC 25923 by broth microdilution method. On the technique in general: Dilution methods test growth across graded concentrations, often in twofold steps.
For test [2], the system named is Staphylococcus aureus. Put plainly: Antibacterial activity against methicillin-resistant Staphylococcus aureus ATCC 700699 by broth microdilution method. Particulars: Mu50.
For test [3], the system named is Staphylococcus aureus. The test is described as follows: Antibacterial activity against Staphylococcus aureus ATCC 29213 by broth microdilution method.
The test system of a further test is Escherichia coli. The test is described as follows: Antibacterial activity against Escherichia coli ATCC 9637 by broth microdilution method. As to conditions: W. In outline: (§1)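 Bacteria were tested by the NCCLS method in Mueller Hinton broth, with gentamicin and norfloxacin as reference drugs.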
The subject of another test is Pseudomonas aeruginosa. The test is described as follows: Antibacterial activity against Pseudomonas aeruginosa ATCC BAA-427 by broth microdilution method. The procedure, abridged:
as §1

For the next test, the system named is Klebsiella pneumoniae. Put plainly: Antibacterial activity against Klebsiella pneumoniae ATCC 27736 by broth microdilution method. In outline: as §1
The subject of another test is Candida albicans. Put plainly: Anti-fungal activity against Candida albicans after 48 hrs by broth microdilution method.
The next test relates to Cryptococcus neoformans. Put plainly: Anti-fungal activity against Cryptococcus neoformans after 48 hrs by broth microdilution method.
The subject of another test is Sporothrix schenckii. Put plainly: Anti-fungal activity against Sporothrix schenckii after 48 hrs by broth microdilution method.
The subject of test [4] is Trichophyton mentagrophytes. Put plainly: Anti-fungal activity against Trichophyton mentagrophytes after 48 hrs by broth microdilution method.
The next test concerns Aspergillus fumigatus. Put plainly: Anti-fungal activity against Aspergillus fumigatus after 48 hrs by broth microdilution method.
The subject of a further test is Candida parapsilosis. Put plainly: Anti-fungal activity against Candida parapsilosis ATCC 22019 after 48 hrs by broth microdilution method. As to conditions: Lodderomyces parapsilosis, ATCC 22019, 48 h.
In the next test the test system is Plasmodium falciparum. The test is described as follows: Antimalarial activity against chloroquine-sensitive Plasmodium falciparum 3D7 after 72 hrs by SYBR Green-1 staining based fluorescence assay. Particulars: 3D7, 72 h.

For orientation: IC50 means the midpoint of a concentration-inhibition curve. A low value points to inhibition by little substance. What is called MIC is the smallest concentration in the dilution series that meets the test's criterion for growth inhibition.

≈ marks a conversion by molar mass, not a printed value. Some results are limits rather than exact numbers.

With `COC(=O)[C@H](CC(C)C)n1sc2ccccc2c1=O`, the 50% inhibitory concentration (IC50) with Staphylococcus aureus [1] was 2.1 µg/mL (≈ 7.52 µM); in the test with Staphylococcus aureus [2] it was 2.1 µg/mL (≈ 7.52 µM); in the test with Staphylococcus aureus [3] it was 2.7 µg/mL (≈ 9.66 µM); in the test with Escherichia coli, above 50 µg/mL; with Pseudomonas aeruginosa it was above 50 µg/mL; in the test on Klebsiella pneumoniae, above 50 µg/mL. Also, the IC50 with Candida albicans was 1.5 µg/mL (≈ 5.37 µM); with Cryptococcus neoformans it was 8.6 µg/mL (≈ 30.8 µM); in the test with Sporothrix schenckii, 2.9 µg/mL (≈ 10.4 µM); in [4], 6.2 µg/mL (≈ 22.2 µM); in the test with Candida parapsilosis, 2.4 µg/mL (≈ 8.59 µM); in the test on Plasmodium falciparum, above 2000 nM. For the same compound, the minimal inhibitory concentration (MIC) was 3.5 µg/mL (≈ 12.5 µM) with Staphylococcus aureus [1]; 3.5 µg/mL (≈ 12.5 µM) in the test with Staphylococcus aureus [2]; 6.9 µg/mL (≈ 24.7 µM) in the test with Staphylococcus aureus [3]; above 50 µg/mL with Escherichia coli; above 50 µg/mL against Pseudomonas aeruginosa; above 50 µg/mL against Klebsiella pneumoniae. Moreover, the MIC in the test with Candida albicans is 1.9 µg/mL (≈ 6.8 µM); against Cryptococcus neoformans, 10.5 µg/mL (≈ 37.6 µM); in the test with Sporothrix schenckii, 20.4 µg/mL (≈ 73 µM); in [4], 11.4 µg/mL (≈ 40.8 µM); against Aspergillus fumigatus, above 50 µg/mL; in the test with Candida parapsilosis, 4.9 µg/mL (≈ 17.5 µM).
As for `O=c1c2ccccc2sn1C1CCCCC1`, the IC50 in the test on Staphylococcus aureus [1] was 6.8 µg/mL (≈ 29.1 µM); in the test on Staphylococcus aureus [2] it was 1 µg/mL (≈ 4.29 µM); in the test on Staphylococcus aureus [3], 4.6 µg/mL (≈ 19.7 µM); in the test with Escherichia coli it was above 50 µg/mL; in the test with Pseudomonas aeruginosa it was above 50 µg/mL; with Klebsiella pneumoniae it was above 50 µg/mL. Moreover, the IC50 in the test on Cryptococcus neoformans is 1 µg/mL (≈ 4.29 µM); in the test on Sporothrix schenckii it was 0.4 µg/mL (≈ 1.71 µM); in test [4], 0.7 µg/mL (≈ 3 µM); with Aspergillus fumigatus, 0.4 µg/mL (≈ 1.71 µM); in the test with Candida parapsilosis it was 0.7 µg/mL (≈ 3 µM); in the test on Plasmodium falciparum it was above 2000 nM. Moreover, the minimum inhibitory concentration (MIC) with Staphylococcus aureus [1] is 9.8 µg/mL (≈ 42 µM); against Staphylococcus aureus [2], 2.5 µg/mL (≈ 10.7 µM); against Staphylococcus aureus [3], 7.1 µg/mL (≈ 30.4 µM); against Escherichia coli, above 50 µg/mL; against Pseudomonas aeruginosa, above 50 µg/mL; with Klebsiella pneumoniae, above 50 µg/mL. The MIC in the test with Candida albicans was determined as 0.5 µg/mL (≈ 2.14 µM); with Cryptococcus neoformans, 1.3 µg/mL (≈ 5.57 µM); in the test with Sporothrix schenckii it was 0.6 µg/mL (≈ 2.57 µM); in [4], 1 µg/mL (≈ 4.29 µM); against Aspergillus fumigatus, 3.7 µg/mL (≈ 15.9 µM); in the test on Candida parapsilosis, 0.9 µg/mL (≈ 3.86 µM).
With `CCn1cc(C(=O)O)c(=O)c2cc(F)c(N3CCNCC3)cc21` [NORFLOXACIN], the MIC in the test with Staphylococcus aureus [1] is 0.39 µg/mL (≈ 1.22 µM); against Staphylococcus aureus [2] it was above 50 µg/mL; against Staphylococcus aureus [3], 0.78 µg/mL (≈ 2.44 µM); against Escherichia coli, 0.39 µg/mL (≈ 1.22 µM); against Pseudomonas aeruginosa it was above 50 µg/mL; in the test with Klebsiella pneumoniae it was 0.78 µg/mL (≈ 2.44 µM).
Consider `C[C@@H]1[C@H](O)[C@@H](C)/C=C/C=C/C=C/C=C/C=C/C=C/C=C/[C@H](O[C@@H]2O[C@H](C)[C@@H](O)[C@H](N)[C@@H]2O)C[C@@H]2O[C@](O)(C[C@@H](O)C[C@@H](O)[C@H](O)CC[C@@H](O)C[C@@H](O)CC(=O)O[C@H]1C)C[C@H](O)[C@H]2C(=O)O` [AMPHOTERICIN B], for which the MIC against Candida albicans was determined as 0.016 µg/mL (≈ 0.0173 µM); in the test on Cryptococcus neoformans it was 0.125 µg/mL (≈ 0.135 µM); in the test on Sporothrix schenckii, 0.25 µg/mL (≈ 0.271 µM); in [4], 0.25 µg/mL (≈ 0.271 µM); against Aspergillus fumigatus, 0.5 µg/mL (≈ 0.541 µM); in the test on Candida parapsilosis, 0.016 µg/mL (≈ 0.0173 µM).
`OC(Cn1cncn1)(Cn1cncn1)c1ccc(F)cc1F` [FLUCONAZOLE]: the MIC with Candida albicans is 1 µg/mL (≈ 3.27 µM); against Cryptococcus neoformans, 2 µg/mL (≈ 6.53 µM); in the test with Sporothrix schenckii, 2 µg/mL (≈ 6.53 µM); in test [4], above 32 µg/mL; in the test on Aspergillus fumigatus it was above 32 µg/mL; with Candida parapsilosis, 2 µg/mL (≈ 6.53 µM).
Take GENTAMICIN: the MIC with Staphylococcus aureus [1] is 6.25 µg/mL; against Staphylococcus aureus [2], above 50 µg/mL; against Staphylococcus aureus [3] it was 0.78 µg/mL; against Escherichia coli it was 6.25 µg/mL; with Pseudomonas aeruginosa, above 50 µg/mL; with Klebsiella pneumoniae, 0.78 µg/mL.
